Results published in ChEMBL document CHEMBL2429774, “Synthesis and biological evaluation of novel 1,6-diaryl pyridin-2(1H)-one analogs” (Eur J Med Chem, 2013).
Activity calls are given as the source filed them. The calls are words filed in the database; no cut-off is given here.

Experiments:
SK-OV-3 = experiment: Cytotoxicity against human SKOV3 cells after 72 hrs by spectrophotometry; format: functional, cell-based; settings: SK-OV-3, 72 h
Summary of the method: (§1)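 Cells grown as monolayers in DMEM with 10% FBS, penicillin and streptomycin at 37 °C, 5% CO₂. Seeded at 5 × 10³ cells/well and exposed for 72 h. Medium changed, then another day of incubation. XTT (1 mg/mL) plus PMS added in serum-free medium for 4 h at 37 °C, read at 492 nm. Percent of control growth = treated/control absorbance × 100 (n = 3). GI50 taken from the linear portion of the curve.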

H22 [1] = experiment: Antitumor activity against mouse H22 cells transfected in nude mouse assessed as tumor growth inhibition at 10 mg/kg, qd after 7 days relative to control; format: functional; settings: H22, 168 h, read-out: TGI
Summary of the method: (§2)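 Female SPF/ICR athymic nude mice, 4–5 weeks old (24 ± 2 g), received H22 cells (1 × 10⁶ per animal) s.c. into the armpit. Dosing started once tumors were detectable by fluorescent macro-imaging and was given once daily for 7 days. Animals were then killed and solid tumors excised and weighed. Inhibition = (mean vehicle tumor weight − mean treated)/mean vehicle × 100%. n = 6 per group at start.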

HepG2 [2] = experiment: Cytotoxicity against human HepG2 cells after 72 hrs by spectrophotometry; format: functional, cell-based; settings: HepG2, 72 h; summary of the method: as §1
H22 [3] = experiment: Antitumor activity against mouse H22 cells transfected in nude mouse assessed as tumor growth inhibition at 50 mg/kg, qd after 7 days relative to control; format: functional; settings: H22, 168 h, read-out: TGI; summary of the method: as §2
HepG2 [4] = experiment: Cell cycle arrest in human HepG2 cells assessed as accumulation at G2/M phase at 62.5 nM after 24 hrs by flow cytometry; format: functional, cell-based
Summary of the method: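 After treatment, cells were harvested, washed in PBS and resuspended in 1 mL 0.1% sodium citrate containing 0.05 mg propidium iodide and 50 µg RNase for 30 min at room temperature in the dark. DNA content was measured by flow cytometry, with at least three experiments run.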

H22 [5] = experiment: Antitumor activity against mouse H22 cells transfected in nude mouse assessed as tumor growth inhibition at 200 mg/kg, qd after 7 days relative to control; format: functional; settings: H22, 168 h, read-out: TGI; summary of the method: as §2

SMILES: CC(=O)O[C@H]1C(=O)[C@@]2(C)[C@H]([C@H](OC(=O)c3ccccc3)[C@]3(O)C[C@H](OC(=O)[C@H](O)[C@@H](NC(=O)c4ccccc4)c4ccccc4)C(C)=C1C3(C)C)[C@]1(OC(C)=O)CO[C@@H]1C[C@@H]2O [PACLITAXEL]
- IC50 (SK-OV-3): 12 nM
- inhibition in vivo at 10 mg/kg (H22 [1]): 47%
- IC50 (HepG2 [2]): 6 nM

SMILES: COc1ccc(-c2cccc(=O)n2-c2cc(OC)c(OC)c(OC)c2)cc1C
- IC50 (SK-OV-3): 583 nM
- IC50 (HepG2 [2]): 129 nM

SMILES: COc1cc(-n2c(-c3ccc4c(c3)OCO4)cccc2=O)cc(OC)c1OC
- IC50 (SK-OV-3): 64 nM
- inhibition in vivo at 50 mg/kg (H22 [3]): 17%
- Activity (HepG2 [4]): inactive
- inhibition in vivo at 200 mg/kg (H22 [5]): 27%
- IC50 (HepG2 [2]): < 10 nM

SMILES: COc1cc(-n2c(-c3ccc([N+](=O)[O-])cc3)cccc2=O)cc(OC)c1OC
- IC50 (SK-OV-3): 201 nM
- inhibition in vivo at 50 mg/kg (H22 [3]): 31%
- Activity (HepG2 [4]): inactive
- inhibition in vivo at 200 mg/kg (H22 [5]): 61%
- IC50 (HepG2 [2]): < 10 nM

SMILES: COc1cc(-n2c(-c3cccc(O)c3)cccc2=O)cc(OC)c1OC
- IC50 (SK-OV-3): 1460 nM
- IC50 (HepG2 [2]): 34 nM

SMILES: COc1cc(-c2cccc(=O)n2-c2ccc([N+](=O)[O-])cc2)cc(OC)c1OC
- IC50 (SK-OV-3): 311 nM
- IC50 (HepG2 [2]): 941 nM

SMILES: COc1ccc(-n2c(-c3cc(OC)c(OC)c(OC)c3)cccc2=O)cc1OC
- IC50 (SK-OV-3): 14300 nM
- IC50 (HepG2 [2]): 4870 nM

SMILES: COc1ccc(-c2cccc(=O)n2-c2cc(OC)c(OC)c(OC)c2)cc1OC
- IC50 (SK-OV-3): 545 nM
- IC50 (HepG2 [2]): 513 nM

SMILES: COc1cc(-n2c(-c3cccc(F)c3)cccc2=O)cc(OC)c1OC
- IC50 (SK-OV-3): 472 nM
- IC50 (HepG2 [2]): 159 nM

SMILES: COc1cc(-n2c(-c3ccncc3)cccc2=O)cc(OC)c1OC
- IC50 (SK-OV-3): 1780 nM
- IC50 (HepG2 [2]): 1780 nM

SMILES: COc1cc(-c2cccc(=O)n2-c2cccc(F)c2)cc(OC)c1OC
- IC50 (SK-OV-3): 340 nM
- IC50 (HepG2 [2]): 73 nM

SMILES: COc1cc(-c2cccc(=O)n2-c2cc(OC)c(OC)c(OC)c2)cc(OC)c1OC
- IC50 (SK-OV-3): 844 nM
- IC50 (HepG2 [2]): 5460 nM

SMILES: COc1ccc(-n2c(-c3cc(OC)c(OC)c(OC)c3)cccc2=O)cc1O
- IC50 (SK-OV-3): 1220 nM
- IC50 (HepG2 [2]): 1220 nM

SMILES: COc1cc(-c2cccc(=O)n2-c2ccncc2)cc(OC)c1OC
- IC50 (SK-OV-3): 3020 nM
- IC50 (HepG2 [2]): 2520 nM

SMILES: COc1cc(-c2cccc(=O)n2-c2ccc3c(c2)OCO3)cc(OC)c1OC
- IC50 (SK-OV-3): 14000 nM
- IC50 (HepG2 [2]): 5410 nM

SMILES: COc1ccc(-c2cccc(=O)n2-c2cc(OC)c(OC)c(OC)c2)cc1OCc1ccccc1
- IC50 (SK-OV-3): 2310 nM
- IC50 (HepG2 [2]): 269 nM

SMILES: COc1cc(-n2c(-c3ccc(OC(F)(F)F)cc3)cccc2=O)cc(OC)c1OC
- IC50 (SK-OV-3): 461 nM
- IC50 (HepG2 [2]): 1960 nM

SMILES: COc1ccc(-n2c(-c3cc(OC)c(OC)c(OC)c3)cccc2=O)cc1
- IC50 (SK-OV-3): 1540 nM
- IC50 (HepG2 [2]): 5740 nM

SMILES: COc1ccc(-c2cccc(=O)n2-c2cc(OC)c(OC)c(OC)c2)cc1
- IC50 (SK-OV-3): < 10 nM
- inhibition in vivo at 50 mg/kg (H22 [3]): 41%
- Activity (HepG2 [4]): inactive
- inhibition in vivo at 200 mg/kg (H22 [5]): 54%
- IC50 (HepG2 [2]): < 10 nM

SMILES: COc1cc(-n2c(-c3cccc4cc[nH]c34)cccc2=O)cc(OC)c1OC
- IC50 (SK-OV-3): 138 nM
- IC50 (HepG2 [2]): 2400 nM

SMILES: COc1cc(-c2cccc(=O)n2-c2ccc(F)cc2)cc(OC)c1OC
- IC50 (SK-OV-3): 9740 nM
- IC50 (HepG2 [2]): > 100000 nM

SMILES: COc1ccc(-c2cccc(=O)n2-c2cc(OC)c(OC)c(OC)c2)cc1O
- IC50 (SK-OV-3): < 10 nM
- inhibition in vivo at 50 mg/kg (H22 [3]): 27%
- Activity (HepG2 [4]): inactive
- inhibition in vivo at 200 mg/kg (H22 [5]): 40%
- IC50 (HepG2 [2]): < 10 nM

SMILES: COc1ccc(-n2c(-c3cc(OC)c(OC)c(OC)c3)cccc2=O)cc1OCc1ccccc1
- IC50 (SK-OV-3): 25500 nM
- IC50 (HepG2 [2]): 3040 nM

SMILES: COc1cc(-c2cccc(=O)n2-c2ccc(C(F)(F)F)cc2)cc(OC)c1OC
- IC50 (SK-OV-3): 1920 nM
- IC50 (HepG2 [2]): 10200 nM
